From ChEMBL document CHEMBL1146076, “Identification of potent and selective inhibitors of PDGF receptor autophosphorylation” (J Med Chem, 2006)
pIC50: −log10 of the molar value.

Molecular target: Platelet-derived growth factor receptor alpha (Homo sapiens, UniProt P16234)
Experiment: Inhibition of PDGFR alpha phosphorylation in G292 cell
Type: functional, cell-based
Summary of the method: (§1)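 Cell-based ELISA on intact cells: PDGFR-α in G292 cells, c-kit in M07e cells, both quiesced in 0.1% FBS medium. Serial compound concentrations were added for 1 h at 37 °C, then 50 ng/mL PDGF-AA (G292) or SCF (M07e) was added. Lysates were captured on anti-phosphotyrosine (PY-20) plates overnight at 4 °C. Detection used anti-PDGFR-α or anti-c-kit plus HRP, read at A450. IC50 is the mean of two tests.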

Sequence of Platelet-derived growth factor receptor alpha (P16234 whole entry): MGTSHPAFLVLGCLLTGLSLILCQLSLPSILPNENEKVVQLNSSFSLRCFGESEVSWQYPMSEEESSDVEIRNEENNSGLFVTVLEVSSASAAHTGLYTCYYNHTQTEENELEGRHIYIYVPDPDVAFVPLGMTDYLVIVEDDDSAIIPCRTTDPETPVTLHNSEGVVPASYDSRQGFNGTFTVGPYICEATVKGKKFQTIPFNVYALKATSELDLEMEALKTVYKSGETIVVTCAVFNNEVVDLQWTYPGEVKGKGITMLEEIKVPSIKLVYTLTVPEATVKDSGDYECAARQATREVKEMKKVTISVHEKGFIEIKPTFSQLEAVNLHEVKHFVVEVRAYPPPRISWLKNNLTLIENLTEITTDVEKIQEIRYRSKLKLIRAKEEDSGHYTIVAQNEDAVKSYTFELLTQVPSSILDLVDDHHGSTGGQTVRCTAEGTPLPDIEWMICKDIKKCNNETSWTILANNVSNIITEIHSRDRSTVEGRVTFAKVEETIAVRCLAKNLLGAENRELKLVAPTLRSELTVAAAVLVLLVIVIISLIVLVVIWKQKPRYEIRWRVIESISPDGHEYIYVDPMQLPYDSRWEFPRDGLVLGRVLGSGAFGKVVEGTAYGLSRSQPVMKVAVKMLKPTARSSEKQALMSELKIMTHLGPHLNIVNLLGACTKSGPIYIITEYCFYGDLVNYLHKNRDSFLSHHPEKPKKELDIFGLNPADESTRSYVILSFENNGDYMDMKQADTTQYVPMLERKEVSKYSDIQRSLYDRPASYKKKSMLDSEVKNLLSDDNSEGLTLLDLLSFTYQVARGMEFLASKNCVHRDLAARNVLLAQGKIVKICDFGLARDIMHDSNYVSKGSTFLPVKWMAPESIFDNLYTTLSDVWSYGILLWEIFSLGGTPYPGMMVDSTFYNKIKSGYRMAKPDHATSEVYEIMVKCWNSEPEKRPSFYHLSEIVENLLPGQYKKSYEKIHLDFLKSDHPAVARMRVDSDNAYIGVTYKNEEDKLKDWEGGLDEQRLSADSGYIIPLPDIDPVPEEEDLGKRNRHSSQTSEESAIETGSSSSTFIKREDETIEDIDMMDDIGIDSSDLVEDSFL

Structure (SMILES)	pIC50
COc1cc2nccc(Oc3ccc(NC(=S)NC4CCCCC4)cc3)c2cc1OC	7.40
COc1cc2nccc(Oc3ccc(NC(=O)OCCC4CCCCC4)cc3)c2cc1OC	7.74
COc1cc2nccc(Oc3ccc(NC(=O)NC4CCCCC4)cc3)c2cc1OC	7.92
COc1cc2nccc(Oc3ccc(NC(=S)NC(=O)C4CCCCC4)cc3)c2cc1OC	7.82
COc1cc2ncnc(Oc3ccc(NC(=S)NCc4ccccc4)cc3)c2cc1OC	7.34
COc1cc2ncnc(Oc3ccc(NC(=S)NCC4CCCCC4)cc3)c2cc1OC	7.43
COc1cc2nccc(Oc3ccc(NC(=S)NC(=O)c4ccccc4)cc3)c2cc1OC	8.10
COc1cc2ncnc(Oc3ccc(NC(=O)NCCC4CCCCC4)cc3)c2cc1OC	8.05
COc1cc2nccc(Oc3ccc(NC(=S)NC(=O)c4ccccc4Cl)cc3)c2cc1OC	8.30
COc1cc2nccc(Oc3ccc(NC(=O)NCCC4CCCCC4)cc3)c2cc1OC	8.22
COc1cc2nccc(Oc3ccc(NC(=O)Oc4ccccc4)cc3)c2cc1OC	8.30
COc1cc2ncnc(Oc3ccc(NC(=O)NC4CCCCC4)cc3)c2cc1OC	8.15

Molecular target: Mast/stem cell growth factor receptor Kit (Homo sapiens, UniProt P10721)
Experiment: Inhibition of c-kit receptor phosphorylation in M07e cell
Type: functional, cell-based
Summary of the method: as §1

Sequence of Mast/stem cell growth factor receptor Kit (P10721 whole entry): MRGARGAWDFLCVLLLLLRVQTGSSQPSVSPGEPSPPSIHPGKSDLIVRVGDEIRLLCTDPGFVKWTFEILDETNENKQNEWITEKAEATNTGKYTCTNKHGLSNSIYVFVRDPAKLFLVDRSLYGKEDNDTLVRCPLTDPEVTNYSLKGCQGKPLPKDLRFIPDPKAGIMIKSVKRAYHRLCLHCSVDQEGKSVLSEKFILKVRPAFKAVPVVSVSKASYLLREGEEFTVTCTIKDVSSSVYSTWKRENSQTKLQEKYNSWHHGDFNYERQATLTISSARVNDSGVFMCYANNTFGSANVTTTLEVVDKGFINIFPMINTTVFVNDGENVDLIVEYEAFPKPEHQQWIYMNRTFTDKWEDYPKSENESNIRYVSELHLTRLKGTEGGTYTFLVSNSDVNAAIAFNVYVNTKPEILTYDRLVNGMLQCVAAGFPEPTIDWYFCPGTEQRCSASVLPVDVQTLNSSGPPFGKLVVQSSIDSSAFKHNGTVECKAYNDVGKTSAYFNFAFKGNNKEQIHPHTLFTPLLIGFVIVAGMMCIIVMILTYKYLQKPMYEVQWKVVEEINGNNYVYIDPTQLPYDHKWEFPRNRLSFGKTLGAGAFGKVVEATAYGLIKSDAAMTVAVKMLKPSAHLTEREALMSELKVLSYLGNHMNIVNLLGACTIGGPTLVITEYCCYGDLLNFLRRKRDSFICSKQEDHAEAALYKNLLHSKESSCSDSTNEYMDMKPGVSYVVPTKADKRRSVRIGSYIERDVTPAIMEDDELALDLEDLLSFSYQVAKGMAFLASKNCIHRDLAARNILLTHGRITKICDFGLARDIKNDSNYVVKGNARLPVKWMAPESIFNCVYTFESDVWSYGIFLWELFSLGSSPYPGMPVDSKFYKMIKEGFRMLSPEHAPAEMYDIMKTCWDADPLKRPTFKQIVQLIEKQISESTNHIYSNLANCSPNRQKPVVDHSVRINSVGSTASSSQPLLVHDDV

Structure (SMILES)	pIC50
COc1cc2nccc(Oc3ccc(NC(=S)NC4CCCCC4)cc3)c2cc1OC	7.16
COc1cc2nccc(Oc3ccc(NC(=O)OCCC4CCCCC4)cc3)c2cc1OC	7.10
COc1cc2nccc(Oc3ccc(NC(=O)NC4CCCCC4)cc3)c2cc1OC	7.66
COc1cc2ncnc(Oc3ccc(NC(=S)NCc4ccccc4)cc3)c2cc1OC	6.52
COc1cc2ncnc(Oc3ccc(NC(=S)NCC4CCCCC4)cc3)c2cc1OC	6.82
COc1cc2ncnc(Oc3ccc(NC(=O)NCCC4CCCCC4)cc3)c2cc1OC	> 7.52
COc1cc2nccc(Oc3ccc(NC(=O)NCCC4CCCCC4)cc3)c2cc1OC	> 7.52
COc1cc2ncnc(Oc3ccc(NC(=O)NC4CCCCC4)cc3)c2cc1OC	7.57
